Converted amounts (≈) assume the structure as drawn. The source made the active and inactive calls. The rule behind the calls is not given here.
How the values were obtained:
Streptococcus pneumoniae [1] = experiment: Antimicrobial activity against Streptococcus pneumoniae ATCC 6303 infected in BALB/c mouse pneumonia model assessed as reduction in lung bacterial load at 20 mg/kg, po administered twice daily 3 days starting 16 hrs post infection; format: functional
Procedure, shortened: (§1)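 Anesthetized (ketamine/xylazine) female BALB/c mice (19 to 22 g) inoculated intranasally with 50 µl log-phase culture (1.4 × 10^5 CFU/mouse). Oral treatment, six mice per group, at 16, 27, 40, 51, 64 and 75 h postinfection; vehicle controls. Lungs harvested one day after last dose, homogenized, plated; log10 CFU/lung. Deaths assigned 9 log10 CFU/lung; Kruskal-Wallis with Dunn's test versus control.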

Streptococcus pneumoniae [2] = experiment: Antimicrobial activity against Streptococcus pneumoniae ATCC 6303 infected in BALB/c mouse pneumonia model assessed as complete eradication of bacteria at 40 mg/kg, po administered twice daily 3 days starting 16 hrs post infection; format: functional, organism-based; set-up: dose 40 mg/kg; procedure, shortened: as §1
Staphylococcus aureus [3] = experiment: Antimicrobial activity against methicillin susceptible Staphylococcus aureus ATCC 49951 infected in sc dosed NMRI mouse treated 1 and 5 hrs post infection; format: functional; details: ATCC 49951, sc
Procedure, shortened: (§2)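 Intraperitoneal infection (0.3 ml/mouse, 10 to 100 times minimal lethal dose) with inoculum in 0.86% NaCl; ATCC 49951 grown overnight in Mueller-Hinton broth (1.7 × 10^7 to 2.2 × 10^7 CFU/mouse), ATCC 13709 in tryptic soy broth (7.3 × 10^7 to 2 × 10^8 CFU/mouse). Groups of 5 to 6 mice, typically three doses, treated 1 and 5 h postinfection; vehicle controls. ED50 by probit analysis of day-8 survival.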

Staphylococcus aureus [4] = experiment: Antimicrobial activity against methicillin-susceptible Staphylococcus aureus ATCC 13709 by broth microdilution method; format: functional
Procedure, shortened: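 MIC by broth microdilution following CLSI guidelines.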

[5] = AUC in CD1 mouse at 5 mg/kg, iv by liquid chromatography/mass spectroscopy; format: ADME, organism-based; set-up: dose 5 mg/kg, route intravenous; details: plasma
Procedure, shortened: (§3)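 CD1 mice given 20 mg/kg p.o. or 5 mg/kg i.v.; blood sampled from three mice per time point, first at 0.083 h (i.v.) or 0.25 h (p.o.), last at 24 h. Plasma separated by centrifugation (10,000 rpm, 10 min, 4°C), stored at −80°C, assayed by LC/MS. Mean concentration-time course used for parameters; F from ratio of dose-normalized AUCs; C0 extrapolated from i.v. curve.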

Staphylococcus aureus [6] = experiment: Antimicrobial activity against methicillin-resistant Staphylococcus aureus NB01021 by broth microdilution method; format: functional
Procedure, shortened: (§4)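 MICs determined by broth microdilution following CLSI guidelines. Inocula came from overnight Mueller-Hinton broth (ATCC 49951, NB01021) or overnight Trypticase soy agar culture (ATCC 6301). ATCC 6303 and ATCC 700677 came from a 5-h log culture in Todd-Hewitt broth–30% horse serum.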

Streptococcus pneumoniae [7] = experiment: Antimicrobial activity against Streptococcus pneumoniae ATCC 6301 infected in po dosed NMRI mouse administered thrice daily for 4 days; details: ATCC 6301, po, 96 h
[8] = Volume of distribution at steady state in CD1 mouse at 5 mg/kg, iv by liquid chromatography/mass spectroscopy; format: ADME, organism-based; set-up: dose 5 mg/kg, route intravenous; details: in vivo, read-out: Vdss; procedure, shortened: as §3
Streptococcus pneumoniae [9] = experiment: Antimicrobial activity against multiple drug-resistant Streptococcus pneumoniae ATCC 700677 by broth microdilution method; format: functional; procedure, shortened: as §4
Streptococcus pneumoniae [10] = experiment: Antimicrobial activity against Streptococcus pneumoniae ATCC 6303 infected in po dosed BALB/c mouse pneumonia model assessed as complete eradication of bacteria administered twice daily 3 days starting 16 hrs post infection; format: functional; procedure, shortened: as §1
Mus musculus [11] = experiment: Drug concentration at time zero in CD1 mouse at 5 mg/kg, iv by liquid chromatography/mass spectroscopy; format: ADME, organism-based; set-up: dose 5 mg/kg, route intravenous; details: in vivo; procedure, shortened: as §3
[12] = Clearance in CD1 mouse at 5 mg/kg, iv by liquid chromatography/mass spectroscopy; format: ADME, organism-based; set-up: dose 5 mg/kg, route intravenous; details: in vivo; procedure, shortened: as §3
Staphylococcus aureus [13] = experiment: Antimicrobial activity against multiple drug resistant Staphylococcus aureus NB01021 infected in immunocompetent NMRI mouse soft tissue infection model assessed as reduction in thigh bacterial load at 50 mg/kg, po administered thrice a day for 2 days; format: functional
Procedure, shortened: (§5)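 Thigh infection: 50 µl of freshly prepared NB01021 suspension (3.8 × 10^6 CFU/thigh) injected intramuscularly into the left hind thigh of female NMRI mice (20–23 g). Oral doses at 0, 4, 8, 24, 28, 32 h; vehicle controls. Thighs excised 18 h after last dose, homogenized in saline and plated on blood agar (detection limit 100 CFU/thigh). Medians compared to controls by Mann-Whitney rank sum test.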

Staphylococcus aureus [14] = experiment: Antimicrobial activity against multiple drug resistant Staphylococcus aureus NB01021 infected in immunocompetent NMRI mouse soft tissue infection model assessed as reduction in thigh bacterial load at 16.7 mg/kg, po administered thrice a day for 2 days; format: functional; procedure, shortened: as §5
Streptococcus pneumoniae [15] = experiment: Antimicrobial activity against multiple drug resistant Streptococcus pneumoniae ATCC 700677 infected in sc dosed BALB/c mouse administered twice daily for 3 days; format: functional; details: ATCC 700677, sc, 72 h
Procedure, shortened: (§6)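 Female BALB/c mice (19–23 g) infected intraperitoneally with ATCC 700677 from a 5-h Todd-Hewitt–30% horse serum log culture, suspended in 5% hog mucin, 1.5 × 10^7 to 2 × 10^7 CFU/mouse. Groups of 5–6, typically three dose levels; vehicle controls. Dosed 1, 5, 17, 27, 42, 51 h post-infection. ED50 from day-8 survival by probit analysis, with 95% CI.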

Streptococcus pneumoniae [16] = experiment: Antimicrobial activity against Streptococcus pneumoniae ATCC 6303 infected in BALB/c mouse pneumonia model assessed as reduction in lung bacterial load at 80 mg/kg, po administered twice daily 3 days starting 16 hrs post infection; format: functional; procedure, shortened: as §1
Staphylococcus aureus [17] = experiment: Antimicrobial activity against methicillin susceptible Staphylococcus aureus ATCC 49951 infected in po dosed NMRI mouse treated 1 and 5 hrs post infection; format: functional; details: ATCC 49951, po; procedure, shortened: as §2
Mus musculus [18] = experiment: Cmax in CD1 mouse at 20 mg/kg, po by liquid chromatography/mass spectroscopy; format: ADME, organism-based; set-up: dose 20 mg/kg, route oral; details: in vivo; procedure, shortened: as §3
[19] = AUC in CD1 mouse at 20 mg/kg, po by liquid chromatography/mass spectroscopy; format: ADME, organism-based; set-up: dose 20 mg/kg, route oral; details: plasma; procedure, shortened: as §3
[20] = Bioavailability in CD1 mouse at 20 mg/kg, po by liquid chromatography/mass spectroscopy; details: in vivo
Staphylococcus aureus [21] = experiment: Antimicrobial activity against methicillin susceptible Staphylococcus aureus ATCC 13709 infected in po dosed NMRI mouse treated 1 and 5 hrs post infection; format: functional; details: ATCC 13709, po; procedure, shortened: as §2
Streptococcus pneumoniae [22] = experiment: Antimicrobial activity against Streptococcus pneumoniae ATCC 6301 by broth microdilution method; format: functional; procedure, shortened: as §4
Staphylococcus aureus [23] = experiment: Antimicrobial activity against methicillin-resistant Staphylococcus aureus NB01021 infected in sc dosed BALB/c mouse administered 0, 4, 23 hrs post infection; format: functional
Procedure, shortened: (§7)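 Female BALB/c mice (19–23 g) infected intraperitoneally with MRSA NB01021 in 5% hog gastric mucin, 2.1 × 10^7 to 2.8 × 10^7 CFU/mouse (0.3 ml), 10–100× minimal lethal dose. Three dose levels, groups of 5–6; vehicle controls. Treatment 0, 4 and 23 h post-infection. Observed 8 days; ED50 with 95% CI by probit analysis of day-8 survival.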

Streptococcus pneumoniae [24] = experiment: Antimicrobial activity against multiple drug resistant Streptococcus pneumoniae ATCC 700677 infected in po dosed BALB/c mouse administered twice daily for 3 days; format: functional; details: ATCC 700677, po, 72 h; procedure, shortened: as §6
Staphylococcus aureus [25] = experiment: Antimicrobial activity against methicillin-susceptible Staphylococcus aureus ATCC 49951 by broth microdilution method; format: functional; procedure, shortened: as §4
Staphylococcus aureus [26] = experiment: Antimicrobial activity against methicillin-resistant Staphylococcus aureus NB01021 infected in po dosed BALB/c mouse administered 0, 4, 23 hrs post infection; format: functional; procedure, shortened: as §7
[27] = Tmax in CD1 mouse at 20 mg/kg, po by liquid chromatography/mass spectroscopy; format: ADME, organism-based; set-up: dose 20 mg/kg, route oral; details: in vivo; procedure, shortened: as §3
Streptococcus pneumoniae [28] = experiment: Antimicrobial activity against Streptococcus pneumoniae ATCC 6303 infected in BALB/c mouse pneumonia model assessed as reduction in lung bacterial load at 40 mg/kg, po administered twice daily 3 days starting 16 hrs post infection; format: functional; procedure, shortened: as §1
Staphylococcus aureus [29] = experiment: Antimicrobial activity against multiple drug resistant Staphylococcus aureus NB01021 infected in immunocompetent NMRI mouse soft tissue infection model assessed as reduction in thigh bacterial load at 5.6 mg/kg, po administered thrice a day for 2 days; format: functional; procedure, shortened: as §5
Streptococcus pneumoniae [30] = experiment: Antimicrobial activity against Streptococcus pneumoniae ATCC 6303 by broth microdilution method; format: functional; procedure, shortened: as §4

SMILES: CCCC[C@H](CN(O)C=O)C(=O)N1CCC[C@H]1C(=O)Nc1ccc(F)c[n+]1[O-]
- log10cfu (Streptococcus pneumoniae [1]): 5.1
- Activity (Streptococcus pneumoniae [2]): Active
- ED50 (Staphylococcus aureus [3]): 1.1 mg/kg
- MIC (Staphylococcus aureus [4]): 4 µg/mL (≈ 10.1 µM)
- AUC [5]: 2690 ng·h/mL
- MIC (Staphylococcus aureus [6]): 2 µg/mL (≈ 5.05 µM)
- ED50 (Streptococcus pneumoniae [7]): 6.4 mg/kg
- Vd [8]: 3.12 L/kg
- MIC (Streptococcus pneumoniae [9]): 0.5 µg/mL (≈ 1.26 µM)
- ED50 (Streptococcus pneumoniae [10]): 23.3 mg/kg
- Drug uptake (Mus musculus [11]): 5361 ng/mL
- clearance [12]: 30.8 mL/min/kg
- log10cfu (Staphylococcus aureus [13]): 3.6
- log10cfu (Staphylococcus aureus [14]): 5.6
- ED50 (Streptococcus pneumoniae [15]): 4.8 mg/kg
- log10cfu (Streptococcus pneumoniae [16]): 2.3
- ED50 (Staphylococcus aureus [17]): 2.3 mg/kg
- Cmax (Mus musculus [18]): 4250 ng/mL
- AUC [19]: 5700 ng·h/mL
- bioavailability [20]: 53%
- ED50 (Staphylococcus aureus [21]): 13.2 mg/kg
- MIC (Streptococcus pneumoniae [22]): 0.125 µg/mL (≈ 0.315 µM)
- ED50 (Staphylococcus aureus [23]): 0.7 mg/kg
- ED50 (Streptococcus pneumoniae [24]): 36.6 mg/kg
- MIC (Staphylococcus aureus [25]): 0.125 µg/mL (≈ 0.315 µM)
- ED50 (Staphylococcus aureus [26]): 5.9 mg/kg
- Tmax [27]: 30 min
- log10cfu (Streptococcus pneumoniae [28]): <2
- log10cfu (Staphylococcus aureus [29]): 6.3
- MIC (Streptococcus pneumoniae [30]): 2 µg/mL (≈ 5.05 µM)

SMILES: CC1(C)S[C@@H]2[C@H](NC(=O)[C@H](N)c3ccc(O)cc3)C(=O)N2[C@H]1C(=O)O [AMOXICILLIN]
- MIC (Staphylococcus aureus [4]): 1 µg/mL (≈ 2.74 µM)
- MIC (Staphylococcus aureus [6]): 128 µg/mL (≈ 350 µM)
- MIC (Streptococcus pneumoniae [9]): 4 µg/mL (≈ 10.9 µM)
- MIC (Streptococcus pneumoniae [22]): 0.03 µg/mL (≈ 0.0821 µM)
- MIC (Staphylococcus aureus [25]): 0.5 µg/mL (≈ 1.37 µM)
- ED50 (Staphylococcus aureus [26]): > 50 mg/kg
- MIC (Streptococcus pneumoniae [30]): 0.03 µg/mL (≈ 0.0821 µM)

SMILES: CC[C@H]1OC(=O)[C@H](C)[C@@H](O[C@H]2C[C@@](C)(OC)[C@@H](O)[C@H](C)O2)[C@H](C)[C@@H](O[C@@H]2O[C@H](C)C[C@H](N(C)C)[C@H]2O)[C@](C)(OC)C[C@@H](C)C(=O)[C@H](C)[C@@H](O)[C@]1(C)O [CLARITHROMYCIN]
- ED50 (Staphylococcus aureus [3]): 1.2 mg/kg
- MIC (Staphylococcus aureus [4]): 0.5 µg/mL (≈ 0.668 µM)
- MIC (Staphylococcus aureus [6]): > 64 µg/mL
- ED50 (Streptococcus pneumoniae [7]): 2.1 mg/kg
- MIC (Streptococcus pneumoniae [9]): 32 µg/mL (≈ 42.8 µM)
- ED50 (Staphylococcus aureus [17]): 7.7 mg/kg
- ED50 (Staphylococcus aureus [21]): 8.7 mg/kg
- MIC (Streptococcus pneumoniae [22]): 0.015 µg/mL (≈ 0.0201 µM)
- ED50 (Streptococcus pneumoniae [24]): > 60 mg/kg
- MIC (Staphylococcus aureus [25]): 1 µg/mL (≈ 1.34 µM)
- MIC (Streptococcus pneumoniae [30]): 0.03 µg/mL (≈ 0.0401 µM)

SMILES: CC(=O)NC[C@H]1CN(c2ccc(N3CCOCC3)c(F)c2)C(=O)O1 [LINEZOLID]
- ED50 (Staphylococcus aureus [3]): 7.4 mg/kg
- MIC (Staphylococcus aureus [4]): 1 µg/mL (≈ 2.96 µM)
- MIC (Staphylococcus aureus [6]): 1 µg/mL (≈ 2.96 µM)
- ED50 (Streptococcus pneumoniae [7]): 5.6 mg/kg
- MIC (Streptococcus pneumoniae [9]): 0.25 µg/mL (≈ 0.741 µM)
- ED50 (Staphylococcus aureus [17]): 7 mg/kg
- ED50 (Staphylococcus aureus [21]): 10.3 mg/kg
- MIC (Staphylococcus aureus [25]): 1 µg/mL (≈ 2.96 µM)
- ED50 (Staphylococcus aureus [26]): 2 mg/kg

From ChEMBL document CHEMBL1671663, “In vivo characterization of the peptide deformylase inhibitor LBM415 in murine infection models” (Antimicrob Agents Chemother, 2009)
